Here are results for three compounds from PMC4392893 (Cancer chemotherapy and pharmacology, 2014).

The test system of one data set is NF-kB pathway. The settings on record: mouse RAW264.7 macrophages; cited from earlier work.
A further data set has as its system IKKβ. As to conditions: cited from earlier work.
The conditions of data set [1]: athymic nude mice, cited from earlier work.
Data set [2] concerns SCC Tu212 xenograft tumors. The settings on record: cited from earlier work.
The test system of a further data set is osteoclastogenesis. The settings on record: in vitro; cited from earlier work.
Data set [3] in a line: EF-24 stability in human plasma. As to conditions: for half-life at 31.25 nM / half-life at 1000 nM: human, plasma, Half-life in plasma. In kind it is in vitro ADME. The method, boiled down:
(§1)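 Test compound at 31.25 or 1000 nM was held in plasma at 4°C and 37°C for 24 h. Plasmas: mouse and rat from heparin-CPD blood, dog heparinised, human from healthy volunteers. Aliquots at 5, 15 and 30 min and 1, 2, 4, 6 and 24 h went into silanized tubes, were frozen at −20°C, then protein-precipitated with methanol. Samples were quantified by LC/MS/MS (m/z 312→149) against an internal standard. Half-lives were derived from loss over time.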

A short description of data set [4]: EF-24 stability in mouse plasma. The format is in vitro ADME. The settings on record: for Half-life in plasma: mouse plasma, 4°. The method in brief:
as §1

Data set [5] is described as follows: EF-24 stability in rat plasma. The settings on record: for Half-life in plasma: 4°. In kind it is in vitro ADME. The method, boiled down:
as §1

Data set [6] in a line: EF-24 stability in dog plasma. The settings on record: for Half-life in plasma: dog plasma, 4°. In kind it is in vitro ADME. The method in brief:
as §1

Data set [7] in a line: Partition ratio and stability in fresh mouse whole blood. The format is in vitro ADME. The settings on record: 24-hour incubation in whole blood at 37°C. The method, boiled down:
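Fresh mouse whole blood (heparin in citrate-phosphate-dextrose) was spiked in silanized amber vials and kept on ice or at 37°C for 24 h. On ice, aliquots were taken at 0, 5, 15, 30, 60, 120 and 240 min. Red cells were pelleted at 10,000 rpm for 3 min, and plasma was frozen at −20°C before LC/MS/MS. For partitioning, equal amounts (3.9–2000 nM) went into plasma and whole blood.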

The target of a further data set is human serum albumin (Homo sapiens, UniProt P02768). Nature of the data set: Binding to human serum albumin by ultracentrifugation. The settings on record: human serum albumin 40 mg/ml in phosphate buffered saline, pH 7.4. The method, boiled down:
(§2)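 Ultracentrifugation binding assay. Matrices were thawed mouse, rat, dog or human plasma, human serum albumin (40 mg/ml in PBS, pH 7.4) or α1-acid glycoprotein (1 mg/ml). Samples were incubated 30 min at 37°C, then spun at 90,000 rpm for 3 h at 4°C. Drug was measured by LC/MS/MS before and after spinning, with upper supernatant taken as unbound. Supernatant protein-free status was confirmed by DC protein assay. Binding was calculated from percent recovered.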

The subject of data set [8] is human α1-acid glycoprotein. Nature of the data set: Binding to α1-acid glycoprotein by ultracentrifugation. The settings on record: α1-acid glycoprotein 1 mg/ml. The method in brief: as §2
Data set [9] is described as follows: Pharmacokinetics in male CD2F1 mice. The settings on record: for Bioavailability: by comparison of AUC values. In kind it is in vivo, mouse. The method, boiled down: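 Male CD2F1 mice (19–26 g) received 10 mg/kg in D5W:DMSO (9:1) by tail-vein i.v., i.p. or oral gavage. Cardiac-puncture blood was drawn under methoxyflurane, two mice per time point, at 3–240 min (i.v.) or 3–480 min (i.p., oral). Plasma was analysed by LC/MS/MS. Half-life came from compartmental and AUC/CL from noncompartmental analysis of mean concentrations, bioavailability from AUC ratios. Urine was pooled over 24 h after 25 or 32 mg/kg i.v.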

Data set [10] in a line: NADPH-dependent metabolism in mouse liver microsomes. The settings on record: 10 μM, 15-minute incubation. In kind it is in vitro ADME. The method in brief: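 Liver microsomes came from male CD2F1 mice, untreated or given phenobarbital (80 mg/kg) or 3-methylcholanthrene (20 mg/kg) i.p. for 3 days. Microsomes were isolated on day 4 by differential centrifugation. Test compound at 10 µM was incubated at 37°C with 0.2–1 mg/ml protein, 1.0 mM NADPH, 5 mM MgCl2 and 100 mM potassium phosphate, pH 7.4, for 15 min. Controls lacked NADPH. Reactions were stopped with ice-cold methanol, and remaining drug was measured by LC/MS/MS.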
(Liver microsomes are a subcellular fraction often used to study metabolism.)

Data set [11] can be described thus: NADPH-dependent metabolism in human liver microsomes. The format is in vitro ADME. As to conditions: 10 μM, 120 minutes (Fig 4 legend). The method in brief:
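Pooled human liver microsomes came from livers unsuitable for transplantation. They were preincubated 2 min in 100 mM potassium phosphate (pH 7.4), 5 mM MgCl2 ± 1.0 mM NADPH at 37°C. Reactions were started with test compound (10 µM) at 0.2–1 mg/ml protein and ran 120 min. NADPH-free incubations served as controls. Reactions were quenched with ice-cold methanol (2:1), and remaining drug was quantified by LC/MS/MS.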

Data set [12] in a line: Light sensitivity during assay development. The format is physicochemical. As to conditions: second peak prevented by aluminum foil or amber vials.
For data set [13], the system named is NCI anti-cancer cell line screen. The settings on record: read-out: Mean GI50; cited from earlier work.
The test system of data set [14] is HCT-116 human colon tumor xenograft. The settings on record: cited from earlier work.
A further data set has as its system MiPaPc xenografts. The settings on record: 10 and 20 mg/kg i.p., ref Manuscripts in preparation 2013; cited from earlier work.
Data set [15] concerns osteoblastic differentiation and mineralization. As to conditions: in vitro, associated with Smad signaling; cited from earlier work.
The mark [16] stands for this setting: 10 mg/kg, intraperitoneal, male CD2F1 mice.
Setting [17] is: 10 mg/kg, oral, male CD2F1 mice.
The mark [18] stands for this setting: male, CD2F1, mouse, plasma, ip, 10 mg/kg.
Where [19] appears, read: male, CD2F1, mouse, plasma, iv, 10 mg/kg.
The mark [20] stands for this setting: male, CD2F1, mouse, plasma, po, 10 mg/kg.

The structures appear in SMILES notation. Where two headings read alike, the source gives them in different places.

human serum albumin, sequence (P02768 25-609): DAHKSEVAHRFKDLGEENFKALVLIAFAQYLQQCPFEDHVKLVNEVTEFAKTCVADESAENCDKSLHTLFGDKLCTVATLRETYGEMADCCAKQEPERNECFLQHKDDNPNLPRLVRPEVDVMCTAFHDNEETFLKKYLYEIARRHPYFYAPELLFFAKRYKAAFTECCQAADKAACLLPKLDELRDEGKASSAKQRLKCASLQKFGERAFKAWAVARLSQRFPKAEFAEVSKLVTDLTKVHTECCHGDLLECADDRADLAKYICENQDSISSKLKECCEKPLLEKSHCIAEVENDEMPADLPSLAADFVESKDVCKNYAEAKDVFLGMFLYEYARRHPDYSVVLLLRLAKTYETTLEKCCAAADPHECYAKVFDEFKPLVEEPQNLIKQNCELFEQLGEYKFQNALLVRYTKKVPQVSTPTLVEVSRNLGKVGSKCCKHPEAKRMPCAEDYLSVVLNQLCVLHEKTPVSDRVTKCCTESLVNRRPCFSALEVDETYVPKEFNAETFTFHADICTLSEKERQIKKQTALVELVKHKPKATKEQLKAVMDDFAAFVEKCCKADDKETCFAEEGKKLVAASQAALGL

For the compound `O=C1C(=Cc2ccccn2)CNCC1=Cc1ccccn1` [EF31, 3,5-Bis(2-pyridinylmethylidene)-4piperidone], in the data set with NF-kB pathway, the “Fold more potent blocker of NF-kB pathway activity than EF24” value is recorded as 7 fold and the “Fold more potent blocker of NF-kB pathway activity than curcumin” value is over 10 fold. Besides, the “Fold more effective inhibition of IKKβ vs. EF24” value in the data set with IKKβ is recorded as ~ 65 fold. Also, the “Average AUC(0-∞)” value in data set [1] (15 mg/kg i.p.) is on record as 3386 h x ng mL^−1. Also, the “Average AUC(0-∞)” value in [1] (25 mg/kg i.p.) is on record as 7769 h x ng mL^−1. For the same compound, the “Effect on xenograft tumors” value in data set [2] (15 and 25 mg/kg i.p.) was “dose-response”. Besides, the “Effect on osteoclastogenesis as compared with curcumin” value in the data set with osteoclastogenesis is “suppressive effect”.
Broadly, the half-life is the time needed for the level to fall by half in the phase considered. Lower therefore signals rapid decline. The term Cmax denotes the peak of the concentration-time curve. A word on the AUC: it is the area under the concentration-time curve, a measure of exposure. Broadly, the Tmax is the time at which the peak concentration occurs. By Vd is commonly meant the apparent volume that relates the amount in the body to the concentration in plasma or blood. Lower therefore signals confinement near the circulation. What is called clearance is the volume of plasma or blood freed of the substance per unit of time. Low readings indicate inefficient removal, high ones efficient removal. What is called GI50 is the concentration at which growth is held to half of that of the control. As to `CC(=O)O.O=C1C(=Cc2ccccc2F)CNCC1=Cc1ccccc1F` [EF-24, 3,5-bis[(2-fluorophenyl)methylene]-4-piperidinone acetate], the Stability in plasma result in [3] (24-hour period) was “stable”; in data set [5] (rat plasma, 24-hour period), “stable”. In addition, the half-life at 31.25 nM is 84 h in [3] (4°); 79 h in [3] (37°); 12 h in [4] (mouse, plasma); 50 h in data set [5] (rat, plasma); 36 h in data set [6] (dog, plasma). The half-life at 1000 nM is 100 h in data set [3] (4°); 58 h in data set [3] (37°); 10 h in data set [4] (mouse, plasma); 66 h in data set [5] (rat, plasma); 33 h in [6] (dog, plasma). Besides, the Half-life in plasma result was “Stable” in [4] (31.25 nM); “Stable” in [4] (1000 nM); “Stable” in data set [5] (rat plasma, 31.25 nM); “Stable” in data set [5] (rat plasma, 1000 nM); “Stable” in data set [6] (31.25 nM); “Stable” in data set [6] (1000 nM). In addition, the half-life is 11 h in data set [4] (mouse, plasma); 35 h in data set [6] (dog, plasma); about 3.33 h in [9] (male, CD2F1, mouse, plasma, ip, 10 mg/kg, t1/2z, intraperitoneal, male CD2F1 mice); 1.23 h in data set [9] (male, CD2F1, mouse, plasma, iv, 10 mg/kg, t1/2z (terminal elimination half-life), male CD2F1 mice); 0.09 h in data set [9] (male, CD2F1, mouse, plasma, iv, 10 mg/kg, t1/2β, male CD2F1 mice); about 3.33 h in data set [9] (male, CD2F1, mouse, plasma, po, 10 mg/kg, t1/2z, male CD2F1 mice). Besides, the “Stability in whole blood” value in data set [7] is “Multi-exponential loss”. Also, the Percent bound on human serum albumin is reported as 95-100%; in [8], under 20%. The “Time of secondary peak concentration” value in [9] (10 mg/kg, i.p., male CD2F1 mice, plasma) was determined as 360 min. In data set [9] (10 mg/kg, i.v., male CD2F1 mice), this compound displayed a Peak plasma concentration of 2.5 µM. The Bioavailability in [9] (10 mg/kg, intraperitoneal) is given as 34.7%; in [9] (10 mg/kg, oral), 60.1%. In addition, the t1/2z in data set [9] (setting [16]) was 3.65 h; in [9] (setting [17]), 2.95 h. The t1/2α in data set [9] (setting [16]) is on record as 8.9 min; in data set [9] (10 mg/kg, intravenous, male CD2F1 mice), 0.4 min; in data set [9] (setting [17]), 3.3 min. Also, the Cmax was found to be 833 nM in data set [9] (10 mg/kg, intraperitoneal, male CD2F1 mice, plasma); 882 nM in [9] (10 mg/kg, oral, male CD2F1 mice, plasma); 2490 nM in [9] (male, CD2F1, mouse, plasma, iv, 10 mg/kg, Cmax, male CD2F1 mice). The figures for the exposure (AUC) in [9] (setting [18]), in data set [9] (setting [19]) and in [9] (setting [20]) were 0.346 µM·h, 0.996 µM·h and 0.599 µM·h, respectively. For the same compound, the results for the time to peak (Tmax) in data set [9] (setting [18]), in data set [9] (setting [19]) and in data set [9] (setting [20]) were 3 min, 2.7 min and 3 min, respectively. Further, the Vd in data set [9] (setting [19]) came to 4.85 L/kg. For the same compound, the clearance in data set [9] (setting [19]) is 482 mL/min/kg. Also, the “EF-24 in 24-hour pooled urine” value in data set [9] (mice administered 25 mg/kg or 32 mg/kg intravenously) was “not detected”. Also, the “EF-24 consumed by NADPH-dependent metabolism” value in data set [10] (liver microsomes from 3MC-pretreated mice) is 54%; in data set [10] (liver microsomes from PB-pretreated mice), 41%; in data set [10] (liver microsomes from untreated mice), 40%; in data set [11] it was over 70%. The Stability to light result in data set [12] is “light sensitivity”. For the same compound, in data set [13], the concentration for 50% growth inhibition (GI50) was 700 nM. Besides, in [14] (dose of 200 μg/kg), the “Tumor growth in vivo” value is reported as “inhibited tumor growth”. Further, the “Growth of HCT-116 human colon tumor xenograft” value in [14] (mice, little apparent toxicity, no reference given) was “potent growth inhibition”.
Take `CN1C/C(=C\c2ccccn2)C(=O)/C(=C/c2ccccn2)C1` [UBS-109]: the Effect on xenografts result is recorded as “dose response” in data set [2] (50, 100 and 150 mg/kg p.o., ref Manuscripts in preparation 2013); “dose response” in the data set on MiPaPc xenografts. The “Effect on osteoclastogenesis as compared with curcumin” value in the data set on osteoclastogenesis is “suppressive effect”. Further, in data set [15], the “Effect on osteoblastic differentiation and mineralization” value was “unique stimulatory effect”.
